System: MS2 coat protein
Assay: apparent Kd, MS2 coat protein; higher = weaker binding; RNA-MaP array; FMN 200 µM where present
How it was run: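 The apparent Kd comes from binding curves fitted cluster by cluster, filtered, and summarised as a median. Those curves followed SNAP-549-labelled MS2 coat protein from 0.7 or 1.5 nM, doubling to 3 µM, on Illumina sequencing-chip clusters where stalled E. coli RNA polymerase had transcribed the designs, without and then with constant ligand. The buffer was 100 mM Tris-HCl pH 7.5, 80 mM KCl, 4 mM MgCl2, BSA, DTT, yeast tRNA and Tween-20, and green signal was normalised to red-channel RNA signal and control-cluster median Fmax.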

[1] = designed as: ON switch for flavin mononucleotide, no ligand
[2] = ligand present: flavin mononucleotide, designed as: ON switch for flavin mononucleotide
[3] = designed as: OFF switch for flavin mononucleotide, no ligand
[4] = ligand present: flavin mononucleotide, designed as: OFF switch for flavin mononucleotide

Row | Sequence | apparent Kd [1] [nM] | apparent Kd [2] [nM] | apparent Kd [3] [nM] | apparent Kd [4] [nM]
1 | AGAGACUUGGGAGGAUAUGCCUGAUGGACACGGGCAGAAGGCCCAAACAUGAGGAUCACCCAUGUAUCUAAGCCCUGGAAGGGC | 310 | 20.6 |  | 
2 | CUCUUGUGAGGAUAUCGAAGAAAAGAAAAGAAAGAAAAGAACGAGAAGGCACAUGAGGAUCACCCAUGUAAGAA |  |  | 57.2 | 171
3 | GCAGGUUAAGUAAGGAUAUACCUCUGGAAACAGAGGUAGAAGGUACAUGAGGAUCACCCAUGUUUCUCUUCUGC |  |  | 17.3 | 45.7
4 | AAAUUUAACGAAGGAUAUGCUGACAUGAGGAUCACCCAUGUGUGCCUUGUGUUGCUGAUUAGGUUGCAGAAGGUCGUAUACAUA |  |  | 330 | 1230
5 | GACAUGAGGAUCACCCAUGUCCUUCCAGAAGGCUGGCGCGCGAAACCUAAAUCAGUUCCGGGCACAGAGGAUAUGGGCAGUUGG | 67.2 | 14.3 |  | 
6 | GCAAAACAUGAGGAUCACCCAUGUCAACAAAAUCAAGGAUAUGAGCCGGCAAUGCCAGCAUCAGAAGGUGAACCUU | 81.9 | 86.5 |  | 
7 | GACAUCGCAGGAUAUUAGGGUUUGUACAUGAGGAUCACCCAUGUUAAUUGGGUUAAUGUCUAAGAAGGGCGGUGUC |  |  | 147 | 240
8 | UUUGCAUUCCGAGGAUAUUCAGAUAAUAACUACACAUGAGGAUCACCCAUGUGGCGAUAGCCUAGGGAGAAGGCGGUUUGCUUU | 19.7 | 20.9 |  | 
9 | UAUUAGUGAGGAUAUGAGUCGUAGAACAAUAGUACUACGUCUCAGAAGGCACAUGAGGAUCACCCAUGUUCCUU |  |  | 13.6 | 44.9
10 | UGUAUGGACAGAGGAUAUACGUGCUAGAGAUACUAGCAAAUAAUCCUUACAUGAGGAUCACCCAUGUAGAAGGCUGUCCAUACU |  |  | 20.1 | 46.5
11 | GCUUCGGCAGGAUAUACAUGAGGAUCACCCAUGUUGAAGUUGAAGAUCUUCGGCUUCGGUAGAAGGGUUGAAGU |  |  | 38 | 32.1
12 | GGUGGACAUGAGGAUCACCCAUGUGAGGAUAUCGGCUGGCUAGCGGCGGAUGGCUUCUCGAGAAGGCGCAUUGU |  |  | 86.4 | 75
13 | CAUACAGUAGUCAGGAUAUUGGAAGAGACACGGAACGAGAAGGGACAUGAGGAUCACCCAUGUAUACUGUAAAG |  |  | 26.8 | 22.6
14 | AGAUGGUAGAGAGGAUAUCAUGUGCUGACAUGAGGAUCACCCAUGUAGGGACGUCGGUCCAAUUAUGAGAAGGCUCUACCAUCA | 81.7 | 50.8 |  | 
15 | AAGCCUCUUGUCAGGAUAUCUGUCGGUCCUCCAAGAGAGAAGGGACAUGAGGAUCACCCAUGUAAGCCCAGGGA |  |  | 16.1 | 27.9
16 | GCUGCAUGUGAGAAGGCGAUCAUGAAACAUGAUCGAGGAUAUCAUGUAAACAUGAGGAUCACCCAUGUAUGGGUAUUAAGCAGC |  | 59.3 |  | 
17 | CGCGAACAGGUUAACAUGAGGAUCACCCAUGUGGACUCAUGGUAGGAUAUCGGGAAGGAGGAAACCGAGAAGGGCUGGUGAGCC | 634 | 443 |  | 
18 | GCCGUGAUAGCAGGAUAUGCUCCGGUUGCUCAUACAUGAGGAUCACCCAUGUCACGUGCGGUGGUGCAGAAGGGUUGAAGCGAU | 764 | 209 |  | 
19 | GCCUAACAUGAGGAUCACCCAUGUAGUGGGUUGUUAGGAUAUGGGCGGCGUAACGCUGCACCAGAAGGAAUAGAAG | 865 | 504 |  | 

Row | Sequence | apparent Kd [1] [nM] | apparent Kd [2] [nM] | apparent Kd [3] [nM] | apparent Kd [4] [nM]
20 | UUUUCUUUUGUGAGGAUAUACUUGUUUUUUUUUUUGUAGAAGGCACAUGAGGAUCACCCAUGUACUCUUUCCUG |  |  | 19.7 | 22.6
21 | CGUGCGUAUGUGAGGAUAUGCUGGUCCUUGGAUCGGCAGAAGGUACAUGAGGAUCACCCAUGUGGUGUCGUUCU |  |  | 252 | 292
22 | GGAGAACAUGAGGAUCACCCAUGUGGAUGGGCGCUAGGAUAUGCGAGAGGGUGGAGAGAAGCAGAAGGAGUGGAUA | 62.2 | 54.5 |  | 
23 | GGAUAGAACAGAGGAUAUACGUGCUAGAGAUACUAGCAAAAUUUCCUCACAUGAGGAUCACCCAUGUAGAAGGCUGUCCUAUCG |  |  | 11.8 | 208
24 | GGGAAGGUUAGAGGAUAUAUUGUGUGUGAGAGAAUAGAAGGCUAAACAUGAGACACACACAUGAGGAUCACCCAUGUUAUGUUU | 147 | 91 |  | 
25 | UGCCGUAGAGGAUAUACAUAGAAAUAGAUUCAUGUAAAACUACAUGAGGAUCACCCAUGUAGAAGGCUAUGGCU |  |  | 21.6 | 137
26 | CGUGCGUAUGUGAGGAUAUGCUGGUCCUUGGAUCGGCAGAAGGCACAUGAGGAUCACCCAUGUGGUGUCGUACC |  |  | 187 | 35.9
27 | AGUAACAGAGGAUAUACUGUUUUAUGUGUUUAUUGUUUUGAACAUGAGGAUCACCCAUGUAGAAGGCUGAAUAA |  |  | 23.3 | 20.9
28 | GGGAUUAAGGCAGGAUAUCCGGGUUGGCCUCGACAUGAGGAUCACCCAUGUGGAGAAGGGCCGAUUGCCCGUAGGGUGAUCAAG |  |  | 274 | 108
29 | CUUUUGUGAGGAUAUUAGUAGUAAAUUAAUAAAAUUACUACUGAGAAGGCACAUGAGGAUCACCCAUGUUCCUC |  |  | 30.8 | 190
30 | GUGCCUUGGGAGAAGGUUAUGUGCAAAGCAUUUAAAGGAUAUUCAUACCGGAAACGGACAUGAGGAUCACCCAUGUGGCACAAA | 621 | 150 |  | 
31 | AAUAAACGCACAGGAUAUAGCAUCGACGUUGAGAACUUAAAGACGUCGAUGCUAGAAGGGUGAAAACAUGAGGAUCACCCAUGU | 87.6 | 18.7 |  | 
32 | GCGUUGAACGAGAAGGCCACUACAUGAGGAUCACCCAUGUCGUAGAGUAUUGGAGGAUAUCGAUAGGCGUCUCAUGAGGACAUA |  |  | 23.6 | 11.6
33 | UUUUAACAUGAGGAUCACCCAUGUGAGGAUAUCGAAAUUUAUAUUAAUAUUUAUAUAUCGAGAAGGCACAUUUU |  |  | 113 | 97.8
34 | AUAAAACAUGAGGAUCACCCAUGUAGAAACAUGGGAGGAUAUACAAAGACGAAAGUCAAAGUAGAAGGCCUAAAAG | 462 | 311 |  | 
35 | GUUGCACAAGUUAACAUGAGGAUCACCCAUGUCAAAAGACAUGAGGAUAUGGAUGUGAAGAUAAUCCAGAAGGCAUAAUGCUAA | 596 | 129 |  | 
36 | AAAAUCAAAUGAGGAUAUUCAUACACUACAUACGGAGAAGGCAUACAAUCAUGAGGACAUGAGGAUCACCCAUGUUGUGACCAU | 29.9 | 20.9 |  | 
37 | GCACUGGAUGUAGGAUAUCAGGACGAUAAGUCCUGAGAAGGACAUGAGGAUCACCCAUGUACACAAAACCAGUGCUAUAAUAUA |  |  | 13.7 | 18.8

From the EternaBench riboswitch data
